Data published in ChEMBL document CHEMBL4689842, “EUbOPEN Chemogenomics Library wave 1” (2021).

Test system: Fibroblast
Experiment: Multiplex assay against human fibroblast
Assay type: toxicity, cell-based
Outline: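 Live cells were stained at seeding with Hoechst33342, BioTracker Green Microtubule Cytoskeleton Dye, MitoTracker Red and Annexin V Alexa Fluor 680. Following compound addition, they were imaged on a CQ1 microscope at 37°C and 5% CO2 and gated by CellPathfinder machine learning into Hoechst high-intensity objects or normal cells, with normal cells split into healthy, pyknosed or fragmented nuclei and pyknosed cells into mitotic or apoptotic. Tubulin, mitochondrial-mass and membrane-permeability phenotypes are per cents of healthy-nucleus cells.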

[1] = 12 h, 1 µM, compound concentration 1 uM, replicate 1
[2] = 12 h, 1 µM, compound concentration 1 uM, replicate 2
[3] = 12 h, 10 µM, compound concentration 10 uM, replicate 1
[4] = 12 h, 10 µM, compound concentration 10 uM, replicate 2
[5] = 24 h, 1 µM, compound concentration 1 uM, replicate 1
[6] = 24 h, 1 µM, compound concentration 1 uM, replicate 2
[7] = 24 h, 10 µM, compound concentration 10 uM, replicate 1
[8] = 24 h, 10 µM, compound concentration 10 uM, replicate 2

## CCn1cc(-c2ccnc3[nH]c(-c4cccc(CN(C)C)c4)cc23)c(-c2ccc(NC(=O)N(C)C)cc2)n1 [GSK-1070916]
[1]
  Population Apoptotic (%): 80%
  Population Fragmented Nuclei (%): 33%
  Population Healthy Nuclei (%): 51%
  Population Hoechst High Intensity Objects (%): 13%
  Population Membrane Permeable-Phenotype (%): 4%
  Population Mitochondria Different-Phenotype (%): 0%
  Population Mitotic Cells (%): 19%
  Population Normal (%): 86%
  Population Pyknosed Nuclei (%): 14%
  Population Tubulin-Different-Phenotype (%): 5%
  Total Cell Count: 205
[2]
  Population Apoptotic (%): 25%
  Population Fragmented Nuclei (%): 56%
  Population Healthy Nuclei (%): 34%
  Population Hoechst High Intensity Objects (%): 46%
  Population Membrane Permeable-Phenotype (%): 26%
  Population Mitochondria Different-Phenotype (%): 6%
  Population Mitotic Cells (%): 75%
  Population Normal (%): 53%
  Population Pyknosed Nuclei (%): 9%
  Population Tubulin-Different-Phenotype (%): 13%
  Total Cell Count: 83
[3]
  Population Apoptotic (%): 60%
  Population Fragmented Nuclei (%): 23%
  Population Healthy Nuclei (%): 56%
  Population Hoechst High Intensity Objects (%): 44%
  Population Membrane Permeable-Phenotype (%): 5%
  Population Mitochondria Different-Phenotype (%): 2%
  Population Mitotic Cells (%): 39%
  Population Normal (%): 55%
  Population Pyknosed Nuclei (%): 19%
  Population Tubulin-Different-Phenotype (%): 27%
  Total Cell Count: 473
[4]
  Population Apoptotic (%): 33%
  Population Fragmented Nuclei (%): 54%
  Population Healthy Nuclei (%): 35%
  Population Hoechst High Intensity Objects (%): 49%
  Population Membrane Permeable-Phenotype (%): 4%
  Population Mitochondria Different-Phenotype (%): 13%
  Population Mitotic Cells (%): 66%
  Population Normal (%): 50%
  Population Pyknosed Nuclei (%): 9%
  Population Tubulin-Different-Phenotype (%): 52%
  Total Cell Count: 127
[5]
  Population Apoptotic (%): 70%
  Population Fragmented Nuclei (%): 32%
  Population Healthy Nuclei (%): 56%
  Population Hoechst High Intensity Objects (%): 19%
  Population Membrane Permeable-Phenotype (%): 3%
  Population Mitochondria Different-Phenotype (%): 1%
  Population Mitotic Cells (%): 30%
  Population Normal (%): 80%
  Population Tubulin-Different-Phenotype (%): 5%
  Total Cell Count: 222
[6]
  Population Apoptotic (%): 66%
  Population Fragmented Nuclei (%): 62%
  Population Healthy Nuclei (%): 26%
  Population Hoechst High Intensity Objects (%): 23%
  Population Membrane Permeable-Phenotype (%): 21%
  Population Mitochondria Different-Phenotype (%): 14%
  Population Mitotic Cells (%): 33%
  Population Normal (%): 76%
  Population Pyknosed Nuclei (%): 11%
  Population Tubulin-Different-Phenotype (%): 21%
  Total Cell Count: 69
[7]
  Population Apoptotic (%): 49%
  Population Fragmented Nuclei (%): 24%
  Population Healthy Nuclei (%): 51%
  Population Hoechst High Intensity Objects (%): 50%
  Population Membrane Permeable-Phenotype (%): 0%
  Population Mitochondria Different-Phenotype (%): 10%
  Population Mitotic Cells (%): 50%
  Population Normal (%): 50%
  Population Pyknosed Nuclei (%): 24%
  Population Tubulin-Different-Phenotype (%): 31%
  Total Cell Count: 430
[8]
  Population Apoptotic (%): 20%
  Population Fragmented Nuclei (%): 45%
  Population Healthy Nuclei (%): 40%
  Population Hoechst High Intensity Objects (%): 44%
  Population Membrane Permeable-Phenotype (%): 3%
  Population Mitochondria Different-Phenotype (%): 20%
  Population Mitotic Cells (%): 80%
  Population Normal (%): 55%
  Population Pyknosed Nuclei (%): 14%
  Population Tubulin-Different-Phenotype (%): 51%
  Total Cell Count: 129

## CCN1CCN(c2ccc(Nc3cc(N(C)C(=O)Nc4c(Cl)c(OC)cc(OC)c4Cl)ncn3)cc2)CC1 [INFIGRATINIB]
[1]
  Population Apoptotic (%): 55%
  Population Fragmented Nuclei (%): 28%
  Population Healthy Nuclei (%): 43%
  Population Hoechst High Intensity Objects (%): 24%
  Population Membrane Permeable-Phenotype (%): 2%
  Population Mitochondria Different-Phenotype (%): 12%
  Population Mitotic Cells (%): 44%
  Population Normal (%): 75%
  Population Pyknosed Nuclei (%): 27%
  Population Tubulin-Different-Phenotype (%): 23%
  Total Cell Count: 322
[2]
  Population Apoptotic (%): 77%
  Population Fragmented Nuclei (%): 63%
  Population Healthy Nuclei (%): 20%
  Population Hoechst High Intensity Objects (%): 38%
  Population Membrane Permeable-Phenotype (%): 18%
  Population Mitochondria Different-Phenotype (%): 27%
  Population Mitotic Cells (%): 22%
  Population Normal (%): 61%
  Population Pyknosed Nuclei (%): 16%
  Population Tubulin-Different-Phenotype (%): 45%
  Total Cell Count: 89
[3]
  Population Apoptotic (%): 61%
  Population Fragmented Nuclei (%): 31%
  Population Healthy Nuclei (%): 55%
  Population Hoechst High Intensity Objects (%): 13%
  Population Membrane Permeable-Phenotype (%): 5%
  Population Mitotic Cells (%): 38%
  Population Normal (%): 86%
  Population Tubulin-Different-Phenotype (%): 3%
  Total Cell Count: 195
[4]
  Population Apoptotic (%): 75%
  Population Fragmented Nuclei (%): 60%
  Population Healthy Nuclei (%): 26%
  Population Hoechst High Intensity Objects (%): 34%
  Population Membrane Permeable-Phenotype (%): 17%
  Population Mitochondria Different-Phenotype (%): 5%
  Population Mitotic Cells (%): 25%
  Population Normal (%): 65%
  Population Pyknosed Nuclei (%): 12%
  Population Tubulin-Different-Phenotype (%): 11%
  Total Cell Count: 98
[5]
  Population Apoptotic (%): 60%
  Population Fragmented Nuclei (%): 15%
  Population Healthy Nuclei (%): 44%
  Population Hoechst High Intensity Objects (%): 36%
  Population Membrane Permeable-Phenotype (%): 4%
  Population Mitochondria Different-Phenotype (%): 29%
  Population Mitotic Cells (%): 40%
  Population Normal (%): 63%
  Population Pyknosed Nuclei (%): 39%
  Population Tubulin-Different-Phenotype (%): 40%
  Total Cell Count: 259
[6]
  Population Apoptotic (%): 66%
  Population Fragmented Nuclei (%): 60%
  Population Healthy Nuclei (%): 27%
  Population Hoechst High Intensity Objects (%): 46%
  Population Membrane Permeable-Phenotype (%): 0%
  Population Mitochondria Different-Phenotype (%): 23%
  Population Mitotic Cells (%): 33%
  Population Normal (%): 53%
  Population Pyknosed Nuclei (%): 12%
  Population Tubulin-Different-Phenotype (%): 38%
  Total Cell Count: 90
[7]
  Population Apoptotic (%): 68%
  Population Fragmented Nuclei (%): 26%
  Population Healthy Nuclei (%): 61%
  Population Hoechst High Intensity Objects (%): 15%
  Population Mitochondria Different-Phenotype (%): 3%
  Population Mitotic Cells (%): 31%
  Population Normal (%): 84%
  Population Pyknosed Nuclei (%): 11%
  Population Tubulin-Different-Phenotype (%): 3%
  Total Cell Count: 191
[8]
  Population Apoptotic (%): 100%
  Population Fragmented Nuclei (%): 56%
  Population Healthy Nuclei (%): 32%
  Population Hoechst High Intensity Objects (%): 34%
  Population Membrane Permeable-Phenotype (%): 9%
  Population Mitochondria Different-Phenotype (%): 9%
  Population Mitotic Cells (%): 0%
  Population Normal (%): 65%
  Population Pyknosed Nuclei (%): 10%
  Population Tubulin-Different-Phenotype (%): 9%
  Total Cell Count: 99
